Screens (PubChem BioAssay)
HTRA1 inh = HTRA1 serine protease inhibitors, primary screen, biochemical, fluorescence polarization, HTS | recombinant HTRA1, FP-rhodamine activity-based probe | Q92743 | 0.5% of 340,000 active | inhibition, % at 5.96 µM; in the data active means inhibition above about 36%
ATG4B inhibitor = ATG4B protease inhibitors, primary screen, biochemical, fluorescence, uHTS; Cysteine protease ATG4B (Homo sapiens), Q9Y4P1; ATG4B cleavage of LC3-PLA2, NBD-HPC fluorescence, 1 h; inhibition, % at 8.33 µM; 0.51% of 340,000 active; AID 504462, 2011; in the data active means inhibition above about 40%
Target sequence (Q9Y4P1 whole entry, looked up): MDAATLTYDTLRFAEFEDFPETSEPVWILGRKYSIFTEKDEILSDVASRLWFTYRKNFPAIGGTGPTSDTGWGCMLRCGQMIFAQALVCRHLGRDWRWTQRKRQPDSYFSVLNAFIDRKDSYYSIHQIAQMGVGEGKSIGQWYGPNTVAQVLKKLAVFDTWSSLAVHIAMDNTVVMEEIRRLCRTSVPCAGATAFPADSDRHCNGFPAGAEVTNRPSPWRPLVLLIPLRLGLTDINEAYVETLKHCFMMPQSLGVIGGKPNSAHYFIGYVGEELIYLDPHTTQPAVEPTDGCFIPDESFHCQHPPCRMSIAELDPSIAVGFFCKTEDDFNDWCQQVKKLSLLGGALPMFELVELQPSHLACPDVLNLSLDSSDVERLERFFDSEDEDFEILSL
TCR CD3 inh = inhibitors of human TCR-CD3 interaction, primary screen, biochemical, fluorescence, TAMRA-labeled TCR probe; 0.37% of 360,000 active; inhibition, % at 9.4 µM; in the data active means inhibition above about 19%;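 further: recombinant mutant TCR 2C K166C tagged with TAMRA read by polarization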
SIAE primary = human SIAE inhibitors, primary screen, biochemical, fluorescence polarization, FP-Rh probe, 1536-well HTS | Sialate O-acetylesterase (Homo sapiens), Q9HAT2 | SIAE FP-Rh probe binding | inhibition, % at 9.66 µM | 0.69% of 370,000 active | AID 1053197, 2014;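 active means inhibition above a cutoff: mean of compounds within the control limits plus 3 SD of those, cut at about 17% in these data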
ABHD4 inh = ABHD4 inhibitors, primary screen, biochemical, fluorescence polarization, mouse | (Lyso)-N-acylphosphatidylethanolamine lipase (Mus musculus), Q8VD66 | purified mABHD4, FP-Rh probe fluorescence polarization | inhibition, % at 8.92 µM | 0.54% of 370,000 active | AID 720543, 2013;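 active means inhibition exceeding the mean over every tested compound plus 3 SD, cut at about 30% in these data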
Target sequence (Q8VD66 whole entry, looked up): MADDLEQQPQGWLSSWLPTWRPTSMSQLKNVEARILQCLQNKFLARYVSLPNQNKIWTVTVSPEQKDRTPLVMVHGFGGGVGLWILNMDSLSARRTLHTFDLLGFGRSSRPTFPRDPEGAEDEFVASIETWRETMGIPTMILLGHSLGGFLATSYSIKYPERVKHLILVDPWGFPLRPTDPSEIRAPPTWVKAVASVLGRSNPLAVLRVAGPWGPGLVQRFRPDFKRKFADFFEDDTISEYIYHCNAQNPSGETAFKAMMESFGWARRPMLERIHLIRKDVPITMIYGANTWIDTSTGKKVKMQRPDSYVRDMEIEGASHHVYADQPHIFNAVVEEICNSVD
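Material: mouse ABHD4 enzyme, wild type; Benchmarks: S159A mutant high control, sample median low control; Buffer or medium: HEPES pH 7.0, NaCl, Pluronic buffer; Signal: fluorescence polarization; Read-out: percent inhibition of probe binding, normalized to plate controls; Timing: pre-incubation 45 min, probe exposure 60 min, at 25 °C; Dosing: 8.92 µM, single dose.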
PRMT1 FP inh = PRMT1 methyltransferase inhibitors, primary screen, biochemical, fluorescence polarization | AID 652257, 2013 | Protein arginine N-methyltransferase 1 (Homo sapiens), Q99873 | recombinant PRMT1, activity-based probe fluorescence polarization | inhibition, % at 2.79 µM | 1.3% of 370,000 active;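 active means inhibition above about 21% made by adding two undisclosed values, limit read from the data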
SIAE inh conf = human SIAE inhibitors, retest, confirmation, biochemical, fluorescence polarization, FP-Rh probe, triplicate; inhibition, % at 9.66 µM; SIAE FP-Rh activity-based probe; 13% of 2,300 active; shares compounds with SIAE primary;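 active means mean inhibition of the replicates above the hit cutoff set in the primary screen, cut at about 17% in these data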;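 further: inhibitors lower polarization as more probe stays unbound to SIAE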
Each line names hits and unclear results; the compound was inactive in the other large screens (follow-up assays come after a bar, where shown). In the library only some 2.9% were active in any assay of this set; here they are far more common.

COc1ccc(C(=O)Nc2ccc(Nc3ccccc3)cc2)cc1[N+](=O)[O-]	SIAE primary 19 | SIAE inh conf inactive
COC(=O)[C@]12CCCCC=C1N(Cc1ccc(OC)cc1)C(=O)[C@@H]2CC(=O)NCc1ccc(C)o1	none (no result: HTRA1 inh, ATG4B inhibitor, TCR CD3 inh)
CC(=O)c1c(C)[nH]c(C(=O)Nc2ccc(N3CCCCCC3)cc2)c1C	SIAE primary 26 (no result: ATG4B inhibitor) | SIAE inh conf inactive
Oc1ccc(O)c(Cc2nc3ccccc3[nH]2)c1	SIAE primary 19, PRMT1 FP inh 30 | SIAE inh conf inactive
CC(C)C(=O)O/N=C(\N)c1ccc(Oc2ccc(Cl)cc2)c([N+](=O)[O-])c1	none
CN(c1cccnc1)c1ccc(NC(=O)Cc2cn(Cc3ccccc3)c3ccccc23)cc1Br	SIAE primary 21 (no result: HTRA1 inh, ATG4B inhibitor) | SIAE inh conf 24
COc1ccc(OC)c(S(=O)(=O)NCC(c2ccco2)N2CCc3ccccc32)c1 (configuration not stated)	SIAE primary 18 | SIAE inh conf inactive
O=Nc1c(O)[nH]c2ccc(Cl)c(Cl)c12	SIAE primary 63 | SIAE inh conf 42
COc1ccc(OC)c(NC(=O)c2ccccc2N(Cc2ccccc2)C(=O)C(C)Cl)c1 (configuration not stated)	none (no result: HTRA1 inh, ATG4B inhibitor, TCR CD3 inh)
Cc1cccc(C)c1NC(=O)c1cc(S(=O)(=O)N2CCOCC2)cn1C	SIAE primary 19 | SIAE inh conf inactive
Cn1c(SCc2ccccc2)nnc1-c1cnccn1	SIAE primary 20 | SIAE inh conf inactive
CN(CCn1ccnc1)C(=O)CC1C(=O)NCCN1Cc1ccccc1C(F)(F)F (configuration not stated)	SIAE primary 24 | SIAE inh conf inactive
Cc1nn(Cc2ccc(Cl)cc2Cl)c(C)c1NC(=O)C1C2CCC(O2)C1C(=O)O (configuration not stated)	SIAE primary 20 | SIAE inh conf inactive
O=C(Nc1ccc(Br)cc1Br)Nc1cccc2[nH]c([C@@H]3O[C@H](CO)[C@@H](O)[C@H](O)[C@H]3O)nc12	SIAE primary 19 (no result: HTRA1 inh, ATG4B inhibitor) | SIAE inh conf inactive
COc1ccccc1CNc1nc(NC(C)C)nc2cc(-c3ccccc3)sc12	SIAE primary 22 (no result: HTRA1 inh, ATG4B inhibitor) | SIAE inh conf 28
O=C(Nc1ccc2c(c1)OCO2)c1ccc(N2CCCC2)c([N+](=O)[O-])c1	SIAE primary 22 | SIAE inh conf inactive
CCc1cccc2c(/C=N/NC(=O)c3cccc(S(=O)(=O)Nc4ccccc4Cl)c3)c[nH]c12	SIAE primary 36 | SIAE inh conf inactive
Cc1ccc(C2=CCN(C)C(=O)N2c2ccc([N+](=O)[O-])cc2)cc1	none (no result: HTRA1 inh, ATG4B inhibitor, TCR CD3 inh)
Cc1sc(NC(=S)Nc2ccc(F)cc2)c(C(N)=O)c1C	SIAE primary 17 | SIAE inh conf inactive
COc1ccc(CNc2ncc(-c3ccc(F)cc3)n2C)c2ccccc12	SIAE primary 18 | SIAE inh conf inactive
Cc1ccccc1Cn1ccc2ccc(-c3ccc4ccn(Cc5ccccc5)c4c3)cc21	none (no result: HTRA1 inh, ATG4B inhibitor, TCR CD3 inh)
CCN(CC(=O)c1c(N)n(C)c(=O)n(C)c1=O)c1cccc2ccccc12	SIAE primary 20 | SIAE inh conf inactive
Cc1ccc(NC2=CC(=O)CC(C)(C)C2)cc1Cl	SIAE primary 20 | SIAE inh conf inactive
CC(C)(C)c1ccc(S(=O)(=O)N2CCCC(C(=O)NCc3ccco3)C2)cc1 (configuration not stated)	none (no result: HTRA1 inh, ATG4B inhibitor, TCR CD3 inh)
O=C(Nc1cc(S(=O)(=O)N2CCOCC2)ccc1N1CCCC1)c1cc2c(s1)CCCC2	none (no result: HTRA1 inh, ATG4B inhibitor, TCR CD3 inh)
CC(C)OC(=O)CSc1nnc(-c2ccccn2)n1C	SIAE primary 18 | SIAE inh conf inactive
COC(=O)[C@]12C[C@H](CC(=O)NCc3cccc4ccccc34)C(=O)N(Cc3ccco3)C1=C[C@H](C(C)C)O[C@@H]2C1CC1	none (no result: HTRA1 inh, ATG4B inhibitor, TCR CD3 inh)
COc1ccc(OC)c(/C=N\Nc2nccs2)c1	SIAE primary 18 | SIAE inh conf inactive
CCOC(=O)C(NC(=O)CC(C)C)(Nc1sc(C)c(CC)c1C#N)C(F)(F)F (configuration not stated)	none
O=C(NNc1nc2ccccc2s1)c1ccc(F)cc1	none
COCCCNC(=O)C[C@H]1C[C@@]2(C(=O)OC)C(=C[C@H](C3CCCC3)O[C@@H]2C)N(Cc2ccc(Cl)cc2Cl)C1=O	none (no result: HTRA1 inh, ATG4B inhibitor, TCR CD3 inh)
S=c1[nH]nc(Cn2c(-c3ccccn3)nc3ccccc32)n1-c1ccc2c(c1)OCCO2	SIAE primary 19 | SIAE inh conf inactive
CCn1cnc2c(oc3ccccc32)c1=O	SIAE primary 20 | SIAE inh conf inactive
O=C(C1CCC(CNc2nc(=S)[nH]c3ccccc23)CC1)N1CCN(c2ccc(F)cc2)CC1 (configuration not stated)	SIAE primary 20 | SIAE inh conf inactive
COc1ccc(-c2cc(-c3c(O)c(OC)c4occc4c3OC)[nH]n2)cc1	SIAE primary 22 | SIAE inh conf inactive
CCCCOC(=O)CSc1nc(N)c(C#N)c(-c2ccc(OCC)cc2)c1C#N	none
Cc1c(Cl)cccc1NC(=O)c1cc(S(=O)(=O)N2CCOCC2)cn1C	none
COc1cc2cc(C(=O)N/N=C/c3ccccc3Cl)[nH]c2cc1OC	SIAE primary 27 | SIAE inh conf inactive
COc1cccc(CNc2ccccn2)c1O	none
Cc1ccc(Cn2nc(C)c(NC(=O)CSc3nc4c(c(C(F)(F)F)n3)CCc3ccccc3-4)c2C)cc1	none
O=c1cc(O)c2ccc(O)cc2o1	none
COc1ccc2cc(C(=O)NCc3ccco3)c(=Nc3ccc(C(=O)O)cc3)oc2c1	none
COC(=O)[C@]1(C#N)CC(=O)N(c2ccccc2)[C@@H]1c1ccccc1	none (no result: HTRA1 inh, ATG4B inhibitor, TCR CD3 inh)
COc1ccc(OC)c(NC(=O)CSc2ccc(-c3ccco3)nn2)c1	none
COC(=O)[C@H](CC(C)C)N(Cc1cn(Cc2ccc(C)cc2)nn1)S(=O)(=O)c1ccccc1Br	none (no result: HTRA1 inh, ATG4B inhibitor, TCR CD3 inh)
O=[N+]([O-])c1ccccc1/C=C/C=Nn1c(-c2ccc(F)cc2)n[nH]c1=S	none (no result: HTRA1 inh, ATG4B inhibitor, TCR CD3 inh)
CC12CCC(=O)N1C(C(=O)NNC(=O)c1ccc(F)cc1)CS2 (configuration not stated)	none
CCOC(=O)C1=C(c2ccccc2)NC(=O)NC1c1ccc(O)c(Cl)c1 (configuration not stated)	none
CCCC(=O)Nc1nc2ccc(OC)cc2s1	none
